Active and inactive are the calls of the source. The rule behind the calls is not given here.
Legend:
[1] = Dissociation constant, pKa of the compound; type: physicochemical
[2] = system: Escherichia coli B; experiment: Competitive inhibition of Escherichia coli B H2-pteroate synthetase assessed as decrease in H2-pteroate formation using [7-14C]-PABA as substrate treated with enzyme for 10 mins prior to substrate challenge for 40 mins by radioassay method
How it was run: (§1)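 Cell-free extract of E. coli B (400-600 ug protein) was preincubated 10 min at 37 °C with 0.5 umol ATP, 2 umol MgCl2, 0.5 mg ascorbate, 0.1 mmol Tris-HCl pH 8.0 and 20 nmol 2-amino-4-hydroxy-6-hydroxymethyl-7,8-dihydropteridine in 0.45 ml. [7-14C]-PABA was then added and incubation ran 40 min. The reaction was stopped with citric acid phosphate buffer pH 3.8, free PABA was ether-extracted, and aqueous radioactivity was counted.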

[3] = Competitive inhibition of Escherichia coli B H2-pteroate synthetase assessed as decrease in H2-pteroate formation using [7-14C]-PABA as substrate treated with enzyme for 10 mins prior to substrate challenge for 40 mins by Dixon plot analysis; how it was run: as §1
[4] = system: Escherichia coli; experiment: Antibacterial activity against Escherichia coli 273 assessed as growth inhibition at 1 mM after 22 hrs; type: functional, organism-based
How it was run: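 PABA-requiring E. coli 273 was grown across a range of PABA concentrations with compound at 1 mM, and growth was read after 22 h of incubation.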

Row | SMILES | Inhibition index [2] | also measured
1 | Nc1ccc(CC(=O)O)cc1 |  | pKa [1]: 3.6
2 | CNC(=O)c1ccc(N)cc1 | 120 | 
3 | CCOC(=O)CCC(=O)c1ccc(N)cc1 | 460 | 
4 | COC(=O)CNC(=O)c1ccc(N)cc1 | 550 | 
5 | Nc1ccc(C(=O)N[C@H](CCC(=O)O)C(=O)O)cc1 | 250 | 
6 | Nc1ccc(C(=O)c2ccccc2)cc1 | 800 | pKa [1]: 2.24
7 | Nc1ccc(C(=O)CC(C(=O)O)c2ccccc2)cc1 (stereo in doubt; 26) | 40 | 
8 | Nc1ccc(C(=O)NCCCC(=O)O)cc1 | 700 | 
9 | Nc1ccc(C(=O)N[C@@H](CCC(=O)O)C(=O)O)cc1 | 76 | Ki [3]: 170 µM
10 | NC(=O)c1ccc(N)cc1 | 53 | 
11 | CC(=O)c1ccc(N)cc1 | 210 | pKa [1]: 2.5
12 | Nc1ccc(C(=O)CC(C(=O)O)c2ccccc2)cc1 (racemic) [listing 1 of 2 here] | 74 | growth inhibition (GI) [4]: inactive
13 | Nc1ccc(C(=O)Nc2ccccc2)cc1 | 600 | 
14 | Nc1ccc(C(=O)NCCc2ccccc2)cc1 | 800 | 
15 | CCOC(=O)c1ccc(N)cc1 [BENZOCAINE] | 600 | pKa [1]: 2.5
16 | Nc1ccc(C(=O)CC(C(=O)O)c2ccccc2)cc1 (racemic) [listing 2 of 2 here] |  | Ki [3]: 150 µM
17 | CCC(=O)c1ccc(N)cc1 | 180 | 
18 | CN(C)C(=O)c1ccc(N)cc1 | 400 | 
19 | COC(=O)c1ccc(N)cc1 | 450 | pKa [1]: 2.46
20 | Cc1ccc(N)cc1 |  | pKa [1]: 5.1
21 | Nc1ccc(C(=O)CC(C(=O)O)c2ccccc2)cc1 (stereo in doubt; 25) | 480 | 
22 | Nc1ccc(C(=O)NCC(=O)O)cc1 | 260 | 
23 | Nc1ccc(C(=O)CCC(=O)O)cc1 | 55 | growth inhibition (GI) [4]: inactive; Ki [3]: 130 µM
24 | CCOC(=O)CC(=O)c1ccc(N)cc1 | 105 | 
25 | CCOC(=O)CC[C@H](NC(=O)c1ccc(N)cc1)C(=O)OCC | 600 | 
